Converted amounts (≈) assume the structure as drawn. The source made the active and inactive calls. No cut-off for these calls is given here. Where only a bound is given, the exact number is not on record here.

One series concerns MIA PaCa-2. Nature of the series: Antitumor activity against human MIAPaCa2 cells assessed as inhibition of anchorage-independent growth after 3 weeks by NBT staining-based soft agar assay. It counts as functional, cell-based. Put shortly:
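MIA-PaCa-2 cells (1.0×10⁵) in growth medium with compound were mixed into 0.4% Noble top agar over a 0.8% bottom layer. Each concentration was plated in triplicate. Plates were incubated 3 weeks at 37 °C, 5% CO₂, then stained with 0.05% nitroblue tetrazolium for 48 h and photographed.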

Series [1] can be described thus: Growth inhibition of multidrug-resistant human MES-SA/Dx5 cells. Type of series: functional.
In series [2] the test system is Mus musculus. Briefly: AUC in ICR mouse at 5 mg/kg, po by LC-MS/MS analysis. Type of series: ADME, organism-based, Plasma. The note with it: in vivo. Further details: dose 5 mg/kg, route oral. Put shortly: (§1)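 Male ICR mice, 6–8 weeks old, N=3 per group. Single 5 mg/kg dose in NMP:PEG300:water (1:4:5 v/v), given as IV bolus or oral gavage. Serial arterial blood was drawn through a carotid cannula at 2–360 min. Plasma was protein-precipitated with acetonitrile containing internal standard and assayed by LC/MS/MS. Parameters were derived by noncompartmental analysis.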

Series [3] is described as follows: Cytotoxicity against human H80 cells after 96 hrs by trypan blue exclusion assay. It counts as functional. As to conditions: H80, 96 h. The method in brief: (§2)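 Cells were grown in DMEM or RPMI with 10% FBS and plated at 2.5×10⁴ cells/well in 12-well dishes. Compounds were added 24 h later at various concentrations. After 96 h, viable cells were counted by trypan blue exclusion from duplicate wells. Results are the mean of two independent experiments.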

The test system of series [4] is MDCK. Briefly: Efflux ratio of permeability from basolateral to apical over apical to basolateral side in MDCK cells expressing MDR-1. As to conditions: dog.
Another series deals with BT-20. Briefly: Antitumor activity against human BT20 cells xenografted in NCR-nu/nu mouse assessed as reduction in tumor volume at 20 mg/kg, ip treated 3 times a week for 2 weeks measured on alternate days for 14 days. Further details: dose 20 mg/kg. It counts as functional, organism-based. The method in brief:
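Female athymic NCr-nu/nu mice were implanted subcutaneously in the hind leg with 0.5–1.0×10⁷ BT20 cells. Mice were paired once tumours reached about 100–150 mm³ (vehicle N=7, treated N=8). Dosing was 20 mg/kg IP in DMSO (0.1 mL), 3×/week for 2 weeks. Calipers measured two dimensions; volume = L×S²×π/6. Body weight was recorded at each measurement.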

Series [5] has as its system Mus musculus. Nature of the series: Oral bioavailability in ICR mouse at 5 mg/kg by LC-MS/MS analysis. It counts as ADME, organism-based. The note with it: in vivo. The method in brief: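 Male ICR mice, 6–8 weeks old (N=3 per group), with a carotid artery cannula implanted one day before dosing. Dosed at 5 mg/kg in NMP:PEG300:water (1:4:5) as an IV bolus or by oral gavage. Blood drawn at 2–360 min; plasma protein-precipitated with acetonitrile containing internal standard, assayed by LC/MS/MS; noncompartmental analysis.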

Series [6] is described as follows: Solubility of the compound in PBS by nephelometric analysis. Type of series: physicochemical. The method in brief: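 Aqueous solubility in PBS was measured by nephelometry; the limit of complete solubility was taken as the concentration giving a statistical increase of light scattering over blank.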
Series [7] relates to DU-145. Briefly: Mitotoic arrest in human DU145 cells assessed as misalignment of chromosomes at 25 nM after 24 hrs by FITC and propidium iodide staining-based confocal laser microscopic analysis. Type of series: functional, cell-based. The method in brief:
(§3)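 DU145 cells grown on glass coverslips, exposed to 0.025 μM for 24 h, fixed in 4% paraformaldehyde, permeabilized in PBS with 10% FBS/0.1% Triton X-100, stained with FITC-conjugated anti-α-tubulin (DM1A, 1 h, 37 °C) and propidium iodide (1 μg/mL, 5 min), then imaged by confocal microscopy (60× objective, XYZ-sectioning); DMSO-treated cells as vehicle.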

Series [8] deals with DU-145. Nature of the series: Cell cycle arrest in human DU145 cells assessed as accumulation at G2/M phase at 0.005 uM after 24 hrs by propidium iodide staining-based FACS flow cytometric analysis. It counts as functional. Put shortly: (§4)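 DU145 cells were plated at 1.0×10⁶ per dish in DMEM/10% FBS and treated 24 h later with increasing concentrations. After 24 h, attached and floating cells were pooled and fixed in ice-cold 70% ethanol for at least 24 h. Cells were stained with propidium iodide (50 μg/mL) plus RNase A for 30 min at 37 °C, then read on a FACScan with cell-cycle modelling.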

Series [9] deals with DU-145. Briefly: Cell cycle arrest in human DU145 cells assessed as accumulation at G2/M phase at 0.02 uM after 24 hrs by propidium iodide staining-based FACS flow cytometric analysis. It counts as functional. Put shortly:
as §4

Series [10] concerns DU-145. Briefly: Induction of apoptosis in human DU145 cells assessed as increase in PARP cleavage at 10 to 20 nM after 24 to 72 hrs by Western blotting analysis. It counts as functional, cell-based. Put shortly:
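DU145 cells were plated at 1.0×10⁶ per plate and treated 24 h later with DMSO or increasing concentrations, then harvested at set time points. Cells were lysed in 0.1% Triton X-100 buffer with protease inhibitors. Equal protein was run on 10% SDS-PAGE, blotted with anti-PARP and detected with IRDye 800 secondary on Odyssey.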

For series [11], the system named is Mus musculus. Nature of the series: Elimination half life in ICR mouse at 5 mg/kg, iv by LC-MS/MS analysis. It counts as ADME, organism-based. Further details: dose 5 mg/kg, route intravenous. As to conditions: in vivo. The method in brief: as §1
Series [12] is described as follows: Cytotoxicity against human NAMALWA cells after 96 hrs by trypan blue exclusion assay. It counts as functional. As to conditions: NAMALVA. Put shortly:
as §2

The test system of series [13] is DU-145. Briefly: Mitotoic arrest in human DU145 cells assessed as appearance of abnormal spindles at 25 nM after 24 hrs by FITC and propidium iodide staining-based confocal laser microscopic analysis. It counts as functional, cell-based. Put shortly:
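DU145 cells on glass coverslips were treated with 0.025 μM compound or DMSO for 24 h and fixed in 4% paraformaldehyde. After blocking and permeabilizing in PBS with 10% FBS and 0.1% Triton X-100, they were stained with FITC anti-α-tubulin (DM1A) for 1 h at 37 °C and with propidium iodide 1 μg/mL. Imaging was by confocal microscopy, 60× objective, as z-sections.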

For another series, the species on record is Bos taurus. Briefly: Inhibition of bovine brain tubulin assessed as destabilization of microtubule polymerization at 10 uM over 40 mins by spectrophotometric analysis. Put shortly: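 Purified bovine brain tubulin was incubated at 37 °C with 10 μM compound, DMSO or reference agents. Polymerization was followed as rising absorbance at 340 nm over 40 min. Data are representative of three independent experiments.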

The subject of series [14] is DU-145. Nature of the series: Cytotoxicity against human DU145 cells after 96 hrs by trypan blue exclusion assay. Type of series: functional, cell-based. The method in brief:
as §2

A short description of series [15]: Cytotoxicity against human HepG2 cells after 4 hrs by Alamar Blue assay. Type of series: cell-based. The note with it: read-out: LD50.
Series [16] concerns DU-145. Briefly: Cell cycle arrest in human DU145 cells assessed as accumulation at subG1 phase at 0.005 to 0.02 uM after 24 hrs by propidium iodide staining-based FACS flow cytometric analysis. It counts as functional. The method in brief: as §4
Series [17] relates to DU-145. Nature of the series: Mitotoic arrest in human DU145 cells assessed as complete depolymerization of microtubule cytoskeleton at 25 nM after 24 hrs by FITC and propidium iodide staining-based confocal laser microscopic analysis. It counts as functional, cell-based. The method in brief:
as §3

In series [18] the test system is MDCK. Nature of the series: Apparent permeability from basolateral to apical side in MDCK cells expressing MDR-1 at 10 uM after 90 mins by LC-MS/MS analysis. It counts as ADME, cell-based, Canis lupus familiaris. As to conditions: dog, 1.5 h. The method in brief:
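MDCK-MDR1 (Pgp-expressing) monolayers were used 3–4 days post-seeding, only if TEER exceeded 1000 Ω·cm² before and after the run. Compound starting concentration was 10 μM. Transport was measured A→B and B→A over 90 min and quantified by LC/MS/MS. Apparent permeabilities gave the efflux ratio.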

Take `COc1cc(OC)c(/C=C/S(=O)(=O)Nc2ccc(OC)c(N)c2)c(OC)c1`: the inhibition entry with MIA PaCa-2 is “Dose-dependent effect”. Also, the GI50 in series [1] is 0.01 µM; in series [3] it was 0.004 µM; in series [12], 0.008 µM. This compound also came in with an AUC in the series on Mus musculus [2] of 700 ng·h/mL. The Ratio in the series with MDCK [4] came out at 7.9. Moreover, the result with BT-20, with DU-145 [7], in the series on DU-145 [8], in the series on DU-145 [9], with DU-145 [10] and in the series with DU-145 [13] was Active. For the same compound, the result with DU-145 [16] and in the series on DU-145 [17] was Active. Moreover, in the series with Mus musculus [5], the F was found to be 34%. In series [6], this compound registered a solubility (kinetic) of 62.5 µM (≈ 24.7 µg/mL). Further, the “beta t1/2” value with Mus musculus [11] is 1.7 h. Further, the inhibition entry in the series filed under Bos taurus is “Active”. The Activity result in the series on DU-145 [14] was “Dose-dependent effect”. This compound also registered an IC50 with DU-145 [14] (DU-145, 96 h) of 0.005 µM. Besides, the CC50 at 4 h in [15] is more than 1000 µM. Moreover, the Papp with MDCK [18] was determined as 72 ×10⁻⁶ cm/s.
